The text below walks through data of ChEMBL document CHEMBL1128436, “Synthesis and biological evaluation of a new series of sterols as potential hypocholesterolemic agents” (1995).

Calls of active or inactive are those of the source. The calls are words filed in the database; no cut-off is given here.

In experiment [1] the test system is Cricetinae gen. sp. The experiment is described as follows: Total serum cholesterol level relative to the control value (274(23)) in hamsters at a dose of 0.2% of diet for 1 week. It counts as functional, Cricetulus griseus.
For experiment [2], the system named is Cricetinae gen. sp. The experiment is described as follows: Serum cholesterol level change relative to the control value (274(23)) in hamsters at a dose of 0.2% of diet for 1 week. It counts as functional, Cricetulus griseus.
Experiment [3] concerns Cricetinae gen. sp. The experiment is described as follows: Total serum cholesterol level with relative to the control value [306(27)] in hamsters at a dose of 0.2% of diet for 1 week. Type of experiment: functional, Cricetulus griseus.
Experiment [4] concerns the target Low-density lipoprotein receptor (Homo sapiens) (UniProt P01130). The experiment is described as follows: Capability of derepressing the transcription of human Low density lipoprotein receptor promoter in the presence of 25-hydroxycholesterol in CHO cells by luciferase assay; NA= Not active within the test range 0-20 ug/mL. It counts as cell-based. The method, boiled down: (§1)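 Stably transfected CHO clone S27/B30 (LDL receptor promoter fused to firefly luciferase), grown to confluence (2-3 days, 37 °C, 5% CO2). Then 24 h in serum-free assay medium (DMEM/Ham's F-12 3:1, 0.5% bovine albumin) with 25-hydroxycholesterol 0.5 μg/mL plus compound at 0.30-20 μg/mL from ethanol stock, triplicate wells. Lysate luciferase peak light per μg protein (Coomassie). EC30 = concentration giving 30% rise over control. MA = % specific induction at 20 μg/mL.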

The species entered for experiment [5] is Mesocricetus auratus. The experiment is described as follows: Serum cholesterol level change relative to the control value [306(27)] in hamsters at a dose of 0.2% of diet for 1 week.
Experiment [6] concerns CHO. The experiment is described as follows: Capability of derepressing the transcription of SV40 promoter in CHO cells by luciferase assay; NA= Not active within the test range 0-20 ug/mL. It counts as functional, cell-based. The note with it: Cricetulus griseus. The method, boiled down: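 Counter-screen in CHO clone SV40/LN9, with luciferase driven by the SV40 promoter. Confluent monolayers were given compound at 0.30-20 μg/mL for 24 h in serum-free albumin assay medium, triplicate wells. Lysates were read for luciferase peak luminescence, normalized to lysate protein.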

The test system of experiment [7] is Cricetinae gen. sp. The experiment in a line: Serum cholesterol level change relative to the control value [320(14)] in hamsters at a dose of 0.2% of diet for 1 week. It counts as functional, Cricetulus griseus.
For experiment [8], the system named is Cricetinae gen. sp. The experiment in a line: Total serum cholesterol level with relative to the control value [320(14)] in hamsters at a dose of 0.2% of diet for 1 week. Type of experiment: functional, Cricetulus griseus.
Experiment [9] concerns the target Low-density lipoprotein receptor (Homo sapiens) (UniProt P01130). The experiment is described as follows: Capability of derepressing the transcription of Low density lipoprotein receptor promoter in the presence of 25-hydroxycholesterol in CHO cells measured as maximum activity at 20 ug/mL. It counts as cell-based. Summed up:
as §1

For experiment [10] the target is unchanged. The experiment in a line: Capability of derepressing the transcription of human Low density lipoprotein receptor promoter in the presence of 25-hydroxycholesterol in CHO cells by luciferase assay. Type of experiment: cell-based. Summed up:
as §1

The subject of experiment [11] is CHO. The experiment is described as follows: In vitro [1-14C]-acetate]-cholesterol biosynthesis inhibition assay (14CACBI) in CHO cells; neg = Negative :no effect on biosynthesis of cholesterol. It counts as functional, cell-based. The note with it: Cricetulus griseus. The method, boiled down: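 Confluent CHO cells in replicate 100 mm dishes were held 20 h in assay medium without 25-hydroxycholesterol, with ethanol vehicle (0.5% v/v) or compound at 20 μg/mL. [1-14C]acetate was then added (final 1 μCi/mL) for 4 h more. Cells were scraped and sonicated, lipids separated, and the cholesterol band scraped and counted by scintillation.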

The subject of experiment [12] is Cricetinae gen. sp. The experiment in a line: Total serum cholesterol level with relative to the control value [383(13)] in hamsters at a dose of 0.2% of diet for 1 week. It counts as functional, Cricetulus griseus.
The species named for experiment [13] is Mesocricetus auratus. The experiment in a line: Serum cholesterol level change relative to the control value [383(13)] in hamsters at a dose of 0.2% of diet for 1 week.

Low-density lipoprotein receptor (Homo sapiens), sequence (P01130 whole entry, the tested form may be a part): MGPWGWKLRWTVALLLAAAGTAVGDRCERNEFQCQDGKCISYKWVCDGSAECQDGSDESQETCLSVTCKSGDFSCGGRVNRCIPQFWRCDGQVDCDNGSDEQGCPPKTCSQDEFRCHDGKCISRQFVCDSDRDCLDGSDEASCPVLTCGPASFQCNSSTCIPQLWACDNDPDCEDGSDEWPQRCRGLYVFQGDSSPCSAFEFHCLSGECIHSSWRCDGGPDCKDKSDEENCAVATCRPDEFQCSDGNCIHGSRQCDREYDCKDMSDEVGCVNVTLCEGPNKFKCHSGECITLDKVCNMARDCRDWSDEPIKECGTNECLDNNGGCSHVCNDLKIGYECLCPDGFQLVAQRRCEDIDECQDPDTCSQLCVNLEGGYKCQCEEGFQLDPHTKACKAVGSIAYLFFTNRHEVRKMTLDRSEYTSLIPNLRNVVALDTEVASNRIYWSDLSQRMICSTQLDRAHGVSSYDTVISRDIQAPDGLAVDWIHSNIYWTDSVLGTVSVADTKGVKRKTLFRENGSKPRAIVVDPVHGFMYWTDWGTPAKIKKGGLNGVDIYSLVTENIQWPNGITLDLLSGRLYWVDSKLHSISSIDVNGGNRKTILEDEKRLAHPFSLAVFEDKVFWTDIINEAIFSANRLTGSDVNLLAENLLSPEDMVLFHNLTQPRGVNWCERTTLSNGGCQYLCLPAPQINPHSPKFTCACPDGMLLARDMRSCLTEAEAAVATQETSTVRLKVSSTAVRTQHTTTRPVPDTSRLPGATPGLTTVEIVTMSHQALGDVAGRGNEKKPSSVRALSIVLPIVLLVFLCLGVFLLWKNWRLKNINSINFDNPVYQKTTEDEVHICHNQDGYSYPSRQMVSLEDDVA

Turning to `CC(C)CCC[C@@H](C)[C@H]1CC[C@H]2[C@@H]3CC[C@H]4[C@H](Cc5ccc(F)cc5)[C@@H](O)CC[C@]4(C)[C@H]3CC[C@]12C`, the Total cholesterol in experiment [1] is 287 mg/dL. Moreover, in [2], the Relative change is listed as 5%.
`CC(C)CCC[C@@H](C)[C@H]1CC[C@H]2[C@@H]3CCC4[C@H](Cc5ccc(O)cc5)[C@H](O)CC[C@]4(C)[C@H]3CC[C@]12C` (stereo partly specified) registered a Total cholesterol in [3] of 261 mg/dL. For the same molecule, the EC30 (as a rule, the concentration needed for an effect of 30%) in [4] was “inactive”. Also, the Relative change in experiment [5] is -15%.
In the case of `CC(C)CCC[C@@H](C)[C@H]1CC[C@H]2[C@@H]3CCC4[C@H](Cc5ccc(OC(F)(F)F)cc5)[C@H](O)CC[C@]4(C)[C@H]3CC[C@]12C` (stereo partly specified), the outcome in experiment [6] was inactive. Further, in [7], the Control is -34%. The Total cholesterol in experiment [8] was found to be 209 mg/dL. The MA in [9] was found to be 71%. For the same molecule, the concentration for an effect of 30% (EC30) in experiment [10] stood at 15 µM.
`CC(C)CCC[C@@H](C)[C@H]1CC[C@H]2[C@@H]3CCC4[C@H](Cc5ccc(I)cc5)[C@H](O)CC[C@]4(C)[C@H]3CC[C@]12C` (stereo partly specified): the result in experiment [6] was inactive. Besides, the Activity result in experiment [11] is “Negative”. Moreover, the Total cholesterol in experiment [12] was found to be 240 mg/dL. For the same molecule, the MA in experiment [9] came out at 80%. Also, the EC30 in experiment [10] worked out at 2.8 µM. In [13], the Relative change is -37%.
